Experimental data published in the array DNA melting data of Ke et al. (doi:10.1101/2024.01.08.574731).

Legend:
[1] = melting temperature; fluorescence melt of hairpins on a sequencing array, two-state fit, raised by 9.35 °C to match UV melts; conditions: sodium 0.088 M
Outline: (§1)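 On a sequenced MiSeq flow cell, library hairpins with annealed Cy3 and quencher oligos were imaged for Cy3 fluorescence in 2.5 °C steps up to 60 °C, in 50 mM Na-HEPES pH 8.0, 25 mM NaCl. Normalisation used pre-quench Cy3 and control constructs. Bootstrapped two-state fits gave melting temperature and folding enthalpy, combined by inverse variance across four replicates and with fitted temperatures raised by 9.35 °C to match UV melts.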

[2] = folding enthalpy; higher = less favourable; fluorescence melt of hairpins on a sequencing array, two-state fit; conditions: sodium 0.088 M
Outline: as §1

Sequence | Tm [1] [°C] | folding enthalpy [2] [kcal/mol]
GCAGGTCGAAAGACTTGC (((.(((....))).))) | 56.7 | -41.2
GTGAGGGGAAACCTTCAC ((((.((....)).)))) | 46 | -28.8
GAATCAGGAAACTGGTTC (((.(((....))).))) | 42.6 | -31.2
GCGTATCGAAAGATCCGC (((.(((....))).))) | 50.2 | -38.1
GCCGTGCGAAAGCAATGC ((..(((....)))..)) | 39.2 | -11.2
GATCTATCCGTAGATC ((((((....)))))) | 43.1 | -30.1
GATCGGCTATCCGATC ((((((....)))))) | 55.8 | -38.4
CGTGCGGAAACGCCCACG ((((((....)))..))) | 38.2 | -22.4
GATATAACGAAAGTTATC (((..(((....)))))) | 30.6 | -15.6
GCCCCGGCGAAAGCCGGC (((..(((....)))))) | 39.8 | -2.7
GAGGACGGAAACATCCTC (((((.(....).))))) | 38.3 | -26.7
GCACCGCGAAAGCCGCGC ((.(.((....)).).)) | 41.4 | -16.8
GAAACACGAAAGTGTTC (((.(((....)))))) | 44 | -12.7
GATCTTATTAAAGATC ((((((....)))))) | 42.8 | -30.7
GGTATTGCGAAAGCAACC (((..(((....)))))) | 29.4 | -10
GATTACGAAAGTAGATC ((((((....))).))) | 29 | -19
GTTACAGGAAACTGTAGC (.(((((....))))).) | 38.9 | -22.6
GATCAACTGTTGATC ((((((...)))))) | 44.2 | -36.1
GATCTATTATTAGATC ((((((....)))))) | 43.2 | -34.1
GGTCGGGGAAACCCAACC (((.(((....))).))) | 44.9 | -27
GTGGCAGGAAACTGTCGC (.(.(((....))).).) | 45.7 | -27.3
GGGGCCGCGAAAGCGCCC (((..(((....)))))) | 66 | -11
GGATAAGGAAACTTATTC (.(((((....))))).) | 30.4 | -21.2
GCTCAGGAAACTGAGC ((((((....)))))) | 64.7 | -42.4

Sequence | Tm [1] [°C] | folding enthalpy [2] [kcal/mol]
GAGTACCGAAAGGTCCTC (((.(((....))).))) | 45.3 | -25.2
GTTCACGAAAGTGTGAAC ((((((....)))..))) | 47.3 | -25.7
GATCGAAAGCTCGATC ((((((....)))))) | 48.7 | -29.6
GGCATCGAAAGATAGCC ((((((....))).))) | 51.9 | -25.6
GCGGAAAGCCGC ((((....)))) | 48.5 | -16.3
GTCTACGAAAGTAGAGAC ((((((....)))..))) | 40.1 | -12.8
GAGCCCGAAAGGGTCCTC ((((((....)))..))) | 42.5 | -13.2
GTCTCGGGAAACTGAGAC (((((.(....).))))) | 51.5 | -42.9
GACTTCGGAAACGAAGCC (.(((((....))))).) | 45.6 | -15
GCTTCGGGAAACTGAGGC ((.((.(....).)).)) | 36.5 | -28.8
GGAGAGCGAAAGCTATCC (((.(((....))).))) | 57.6 | -42.1
GCACTAGCGAAAGCTTGC (((..(((....)))))) | 38.6 | -12.6
GGTCCTGGAAACGGGATC (.(((.(....).))).) | 38.4 | -28.5
GGTACTGGAAACAGTGCC ((.((((....)))).)) | 54.9 | -41.8
GATCATTGCATGATC ((((((...)))))) | 50.4 | -34
GTTAACCGAAAGGTAAC (((.(((....)))))) | 40.8 | -18.8
GGTAGTGGAAACGCTACC (((((.(....).))))) | 51.7 | -34.9
GTGGTAGGAAACTATCAC (((.(((....))).))) | 44.4 | -28.4
GCCGATGGAAACATCAGC ((.((((....)))).)) | 41.5 | -24.5
GCGAAAACTCGC ((((....)))) | 41.7 | -13.1
GCCCAAACGAAAGTTGGC (((..(((....)))))) | 45 | -19.2
GCATGGCGAAAGCCGGGC ((..(((....)))..)) | 60.4 | -17.7
GCGAGAGGTCGC ((((....)))) | 50.9 | -8.36
